Laboratory results as given in ChEMBL document CHEMBL4376814, “Novel cyclin-dependent kinase 9 (CDK9) inhibitor with suppression of cancer stemness activity against non-small-cell lung cancer” (Eur J Med Chem, 2019).
Calls of active or inactive are those of the source. The calls are words filed in the database; no cut-off is given here.

How the values were obtained:
HepG2 = assay: Antiproliferative activity against human HepG2 cells assessed as inhibition of cell viability at 500 nM after 72 hrs by CCK-8 assay relative to control; type: functional; conditions: HepG2, 72 h
Outline: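 Single-concentration viability screen using CCK-8. Cells were seeded at 3000/well and treated for 72 h. A450 read after 1-4 h with reagent. Percent inhibition calculated against untreated control and blank wells as (Ac−As)/(Ac−Ab)×100%.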

PC-9 = assay: Antiproliferative activity against human PC9 cells assessed as inhibition of cell viability after 72 hrs by CCK-8 assay; type: functional, cell-based; conditions: PC-9, 72 h
Outline: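 Cells kept at 37 °C, 5% CO2 in DMEM or RPMI-1640 with 10% FBS and 1% penicillin/streptomycin, then seeded at 3000 cells/well (adherent) or 10,000 cells/well (suspension). Exposed to a range of concentrations for 72 h. CCK-8 added for 1-4 h before reading A450. […] Three independent experiments.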

A549 [1] = assay: Induction of apoptosis in human A549 cells assessed as increase in cleaved caspase 3 expression at 0.25 to 1 uM after 24 hrs by Western blot analysis; type: functional, cell-based
Outline: (§1)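 A549 or H1299 cells exposed to the indicated concentrations for 24 h. Protein extracts then immunoblotted for apoptosis-pathway proteins (Bcl2, Bim, cleaved caspase 3).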

A549 [2] = assay: Induction of apoptosis in human A549 cells assessed as activation of caspase 3 at 0.25 to 1 uM after 24 hrs by Western blot analysis; type: functional, cell-based; outline: as §1
NCI-H1299 [3] = assay: Down regulation CDK9 expression in human H1299 cells at 0.25 to 1 uM after 24 hrs by Western blot analysis; type: functional, cell-based
Outline: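 A549 and H1299 cells treated for 24 h with serial dilutions alongside a DMSO control. Protein extracts resolved and immunoblotted.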

A549 [4] = assay: Downregulation of SOX2 in human A549 cells at 0.25 to 1 uM by Western blot analysis; type: functional, cell-based
NCI-H1299 [5] = assay: Downregulation of KLF4 in human H1299 cells at 0.25 to 1 uM by Western blot analysis; type: functional, cell-based
[6] = biological target: Calcium/calmodulin-dependent protein kinase type II subunit alpha (Homo sapiens) (UniProt Q9UQM7); assay: Inhibition of full-length recombinant human CaMK2 alpha at 1 uM using KKLNRTLSFAEPG as substrate measured after 40 mins in presence of [gamma33P]ATP by scintillation counting method relative to control
Calcium/calmodulin-dependent protein kinase type II subunit alpha (Homo sapiens), sequence (Q9UQM7 whole entry): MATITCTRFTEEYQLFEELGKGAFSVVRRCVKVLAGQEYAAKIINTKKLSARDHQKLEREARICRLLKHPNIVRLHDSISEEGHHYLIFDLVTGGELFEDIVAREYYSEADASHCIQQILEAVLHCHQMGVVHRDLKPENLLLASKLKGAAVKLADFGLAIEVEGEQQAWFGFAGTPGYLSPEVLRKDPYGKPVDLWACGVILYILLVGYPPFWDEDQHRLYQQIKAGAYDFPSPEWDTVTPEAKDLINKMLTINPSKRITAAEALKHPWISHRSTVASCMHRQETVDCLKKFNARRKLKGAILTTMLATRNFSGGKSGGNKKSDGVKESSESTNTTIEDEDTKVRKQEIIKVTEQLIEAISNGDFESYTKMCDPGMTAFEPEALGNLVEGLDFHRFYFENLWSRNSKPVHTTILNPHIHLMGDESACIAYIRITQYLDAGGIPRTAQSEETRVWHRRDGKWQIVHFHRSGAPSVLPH
Outline: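 Percent inhibition of kinase activity at a single compound concentration, measured by the outsourced Eurofins KinaseProfiler panel. Values are the mean of two independent experiments.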

[7] = biological target: Myosin light chain kinase, smooth muscle (Homo sapiens) (UniProt Q15746); assay: Inhibition of recombinant human MLCK (1425 to 1771 residues) at 1 uM using calmodulin as substrate measured after 40 mins in presence of [gamma33P]ATP by scintillation counting method relative to control
[8] = biological target: Cyclin-dependent kinase-like 1 (Homo sapiens) (UniProt Q00532); assay: Inhibition of recombinant human CDKL1 (1 to 303 residues) at 1 uM using RRRFRPASPLRGP as substrate measured after 120 mins in presence of [gamma33P]ATP by scintillation counting method relative to control
Cyclin-dependent kinase-like 1 (Homo sapiens), sequence (Q00532 whole entry, the tested form may be a part): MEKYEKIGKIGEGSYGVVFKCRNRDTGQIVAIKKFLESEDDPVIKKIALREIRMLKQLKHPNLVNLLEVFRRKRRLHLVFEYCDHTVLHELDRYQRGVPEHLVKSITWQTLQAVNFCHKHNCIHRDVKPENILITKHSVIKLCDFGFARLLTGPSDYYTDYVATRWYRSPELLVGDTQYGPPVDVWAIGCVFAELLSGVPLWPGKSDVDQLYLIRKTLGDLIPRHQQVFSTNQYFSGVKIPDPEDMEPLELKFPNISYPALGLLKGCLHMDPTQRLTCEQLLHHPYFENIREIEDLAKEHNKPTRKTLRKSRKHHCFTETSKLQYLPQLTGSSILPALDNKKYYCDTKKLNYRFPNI

[9] = biological target: Platelet-derived growth factor receptor alpha (Homo sapiens) (UniProt P16234); assay: Inhibition of recombinant human PDGFRalpha (550 to end residues) at 1 uM using poly[Glu:Tyr] (4:1) as substrate measured after 40 mins in presence of [gamma33P]ATP by scintillation counting method relative to control
Platelet-derived growth factor receptor alpha (Homo sapiens), sequence (P16234 whole entry, the tested form may be a part): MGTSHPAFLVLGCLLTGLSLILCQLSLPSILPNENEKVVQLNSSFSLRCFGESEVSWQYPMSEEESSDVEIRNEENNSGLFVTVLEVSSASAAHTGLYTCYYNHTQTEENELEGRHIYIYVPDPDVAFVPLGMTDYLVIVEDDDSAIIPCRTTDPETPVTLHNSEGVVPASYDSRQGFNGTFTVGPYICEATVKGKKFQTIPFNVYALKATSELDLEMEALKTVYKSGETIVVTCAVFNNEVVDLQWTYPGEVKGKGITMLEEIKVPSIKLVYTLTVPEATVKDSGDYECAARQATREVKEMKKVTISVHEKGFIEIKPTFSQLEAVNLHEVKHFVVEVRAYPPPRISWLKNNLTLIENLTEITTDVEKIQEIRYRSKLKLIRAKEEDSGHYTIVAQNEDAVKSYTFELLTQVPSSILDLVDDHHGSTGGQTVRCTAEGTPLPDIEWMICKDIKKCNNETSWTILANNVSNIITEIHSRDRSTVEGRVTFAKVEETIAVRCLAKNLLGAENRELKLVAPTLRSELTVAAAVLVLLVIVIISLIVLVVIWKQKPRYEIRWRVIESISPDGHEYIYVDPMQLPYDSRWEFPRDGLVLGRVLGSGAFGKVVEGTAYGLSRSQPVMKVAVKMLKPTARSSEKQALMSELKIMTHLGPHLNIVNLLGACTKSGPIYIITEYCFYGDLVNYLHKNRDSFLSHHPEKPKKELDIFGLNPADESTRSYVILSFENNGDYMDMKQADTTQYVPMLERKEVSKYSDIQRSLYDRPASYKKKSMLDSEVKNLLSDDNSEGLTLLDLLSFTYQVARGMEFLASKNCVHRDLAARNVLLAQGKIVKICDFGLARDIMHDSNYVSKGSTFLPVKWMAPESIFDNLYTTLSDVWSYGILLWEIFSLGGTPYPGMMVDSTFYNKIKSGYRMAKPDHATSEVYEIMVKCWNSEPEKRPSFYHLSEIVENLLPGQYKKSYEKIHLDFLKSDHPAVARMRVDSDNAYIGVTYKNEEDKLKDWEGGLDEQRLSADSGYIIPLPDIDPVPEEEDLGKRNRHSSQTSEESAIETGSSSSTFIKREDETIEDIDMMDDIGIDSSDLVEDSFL

[10] = tested on: Discoidin domain-containing receptor 2 (Homo sapiens), Q16832 [UNDEFINED MUTATION]; assay: Inhibition of recombinant human DDR2 S642A mutant (467 to end residues) at 1 uM using KKSRGDYMTMQIG as substrate measured after 40 mins in presence of [gamma33P]ATP by scintillation counting method relative to control
Discoidin domain-containing receptor 2 (Homo sapiens), Q16832 [UNDEFINED MUTATION], sequence (Q16832 whole entry, looked up, stated change not applied, the tested form may be a part): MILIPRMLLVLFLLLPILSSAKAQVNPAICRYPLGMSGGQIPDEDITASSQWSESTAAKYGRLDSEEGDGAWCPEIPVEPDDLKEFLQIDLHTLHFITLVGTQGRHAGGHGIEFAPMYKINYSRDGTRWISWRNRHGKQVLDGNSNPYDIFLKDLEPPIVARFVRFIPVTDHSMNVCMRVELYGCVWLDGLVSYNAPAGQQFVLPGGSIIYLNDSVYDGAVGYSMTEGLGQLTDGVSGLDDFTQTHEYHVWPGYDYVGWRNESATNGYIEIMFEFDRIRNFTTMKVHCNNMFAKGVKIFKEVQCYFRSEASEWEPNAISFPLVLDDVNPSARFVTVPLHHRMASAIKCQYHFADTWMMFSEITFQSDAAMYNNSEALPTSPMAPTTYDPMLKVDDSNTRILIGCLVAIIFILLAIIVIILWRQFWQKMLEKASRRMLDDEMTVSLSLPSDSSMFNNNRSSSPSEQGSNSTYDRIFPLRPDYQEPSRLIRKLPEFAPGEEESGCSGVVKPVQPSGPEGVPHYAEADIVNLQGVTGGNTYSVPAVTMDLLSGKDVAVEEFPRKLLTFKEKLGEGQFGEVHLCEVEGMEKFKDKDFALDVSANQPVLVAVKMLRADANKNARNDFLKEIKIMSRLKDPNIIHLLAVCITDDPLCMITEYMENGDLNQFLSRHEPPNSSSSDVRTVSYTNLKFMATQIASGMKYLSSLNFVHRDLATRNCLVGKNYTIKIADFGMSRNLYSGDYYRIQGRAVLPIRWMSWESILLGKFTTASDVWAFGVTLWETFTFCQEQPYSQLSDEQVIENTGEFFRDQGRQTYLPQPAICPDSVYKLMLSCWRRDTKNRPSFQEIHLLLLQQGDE

[11] = biological target: Ephrin type-B receptor 4 (Homo sapiens) (UniProt P54760); assay: Inhibition of recombinant human EphB4 (561 to end residues) at 1 uM using poly(Glu, Tyr) 4:1 as substrate measured after 40 mins in presence of [gamma33P]ATP by scintillation counting method relative to control
Homo sapiens = species on record: Homo sapiens; assay: Inhibition of recombinant human PRAK R291E mutant at 1 uM using KKLRRTLSVA as substrate measured after 40 mins in presence of [gamma33P]ATP by scintillation counting method relative to control
[12] = tested on: Glycogen synthase kinase-3 beta (Homo sapiens), P49841 [UNDEFINED MUTATION]; assay: Inhibition of human recombinant GSK3beta H350L mutant (2 to end residues) at 1 uM using YRRAAVPPSPSLSR as substrate incubated for 40 mins in presence of [gamma-33P]ATP at Km concentration by radiometric assay relative to control
Glycogen synthase kinase-3 beta (Homo sapiens), P49841 [UNDEFINED MUTATION], sequence (P49841 whole entry, looked up, stated change not applied): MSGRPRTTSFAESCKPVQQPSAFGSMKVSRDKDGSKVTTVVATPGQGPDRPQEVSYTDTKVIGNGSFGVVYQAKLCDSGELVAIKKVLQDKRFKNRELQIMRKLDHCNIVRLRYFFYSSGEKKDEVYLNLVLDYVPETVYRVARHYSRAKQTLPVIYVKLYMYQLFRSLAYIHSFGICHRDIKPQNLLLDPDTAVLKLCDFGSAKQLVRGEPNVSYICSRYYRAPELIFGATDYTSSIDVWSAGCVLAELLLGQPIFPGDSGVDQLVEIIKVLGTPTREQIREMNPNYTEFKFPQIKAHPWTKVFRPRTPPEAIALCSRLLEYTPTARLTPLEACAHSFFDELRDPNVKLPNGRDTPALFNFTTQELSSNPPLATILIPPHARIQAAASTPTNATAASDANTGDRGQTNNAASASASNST
Outline: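 Single-point inhibition at 1 µM was measured in the Eurofins KinaseProfiler panel. Values are the mean of two independent experiments.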

[13] = biological target: Insulin receptor-related protein (Homo sapiens) (UniProt P14616); assay: Inhibition of recombinant human IRR (943 to 1266 residues) at 1 uM using myelin basic protein as substrate measured after 40 mins in presence of [gamma33P]ATP by scintillation counting method relative to control
[14] = biological target: Testis-specific serine/threonine-protein kinase 2 (Homo sapiens) (UniProt Q96PF2); assay: Inhibition of recombinant full-length human TSSK2 at 1 uM using KKKVSRSGLYRSPSMPENLNRPR as substrate measured after 40 mins in presence of [gamma33P]ATP by scintillation counting method relative to control
Testis-specific serine/threonine-protein kinase 2 (Homo sapiens), sequence (Q96PF2 whole entry): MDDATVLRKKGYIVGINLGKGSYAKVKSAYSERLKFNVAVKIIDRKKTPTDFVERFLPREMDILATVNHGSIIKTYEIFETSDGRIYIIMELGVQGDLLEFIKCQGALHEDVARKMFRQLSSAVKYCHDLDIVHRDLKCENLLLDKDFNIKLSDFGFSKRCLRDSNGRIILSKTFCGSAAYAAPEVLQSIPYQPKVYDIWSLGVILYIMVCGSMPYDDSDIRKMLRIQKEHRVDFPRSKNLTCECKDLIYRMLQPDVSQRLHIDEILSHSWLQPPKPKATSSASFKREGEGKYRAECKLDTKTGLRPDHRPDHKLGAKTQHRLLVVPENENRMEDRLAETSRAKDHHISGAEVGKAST

[15] = biological target: Mitogen-activated protein kinase 8 (Homo sapiens) (UniProt P45983); assay: Inhibition of recombinant full-length human JNK1alpha1 at 1 uM using ATF2 as substrate measured after 40 mins in presence of [gamma33P]ATP by scintillation counting method relative to control
Mitogen-activated protein kinase 8 (Homo sapiens), sequence (P45983 whole entry): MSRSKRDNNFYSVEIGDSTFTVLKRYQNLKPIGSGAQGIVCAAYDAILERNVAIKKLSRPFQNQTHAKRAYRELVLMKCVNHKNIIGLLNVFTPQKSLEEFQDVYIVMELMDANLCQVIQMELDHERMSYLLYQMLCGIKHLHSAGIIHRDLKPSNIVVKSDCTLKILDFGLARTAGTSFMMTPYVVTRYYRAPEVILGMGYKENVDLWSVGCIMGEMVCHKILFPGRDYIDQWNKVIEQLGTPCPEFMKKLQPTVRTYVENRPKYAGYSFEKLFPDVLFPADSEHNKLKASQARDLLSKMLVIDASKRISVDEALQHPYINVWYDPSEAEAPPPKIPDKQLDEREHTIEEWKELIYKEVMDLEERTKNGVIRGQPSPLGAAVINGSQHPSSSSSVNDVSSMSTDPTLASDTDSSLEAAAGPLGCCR

[16] = biological target: Tyrosine-protein kinase Lyn (Homo sapiens) (UniProt P07948); assay: Inhibition of recombinant full-length human LYN at 1 uM using poly(Glu, Tyr) 4:1 as substrate measured after 40 mins in presence of [gamma33P]ATP by scintillation counting method relative to control
Tyrosine-protein kinase Lyn (Homo sapiens), sequence (P07948 2-512 limits assumed): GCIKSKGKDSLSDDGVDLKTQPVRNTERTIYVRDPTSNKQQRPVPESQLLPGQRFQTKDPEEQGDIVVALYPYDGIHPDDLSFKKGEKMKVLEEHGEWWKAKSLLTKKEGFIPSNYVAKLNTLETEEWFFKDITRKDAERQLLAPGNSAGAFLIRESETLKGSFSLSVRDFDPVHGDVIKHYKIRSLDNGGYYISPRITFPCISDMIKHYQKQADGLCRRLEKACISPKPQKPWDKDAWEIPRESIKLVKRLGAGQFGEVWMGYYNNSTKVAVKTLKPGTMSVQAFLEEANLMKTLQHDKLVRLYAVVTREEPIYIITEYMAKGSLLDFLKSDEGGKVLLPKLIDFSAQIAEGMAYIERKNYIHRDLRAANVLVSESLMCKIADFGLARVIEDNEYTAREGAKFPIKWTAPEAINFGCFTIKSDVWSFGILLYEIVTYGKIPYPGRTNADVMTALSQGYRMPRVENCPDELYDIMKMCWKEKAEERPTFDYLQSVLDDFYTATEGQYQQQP

[17] = biological target: Serine/threonine-protein kinase VRK2 (Homo sapiens) (UniProt Q86Y07); assay: Inhibition of recombinant human VRK2 (1 to 336 residues) at 1 uM using casein as substrate measured after 40 mins in presence of [gamma33P]ATP by scintillation counting method relative to control
Serine/threonine-protein kinase VRK2 (Homo sapiens), sequence (Q86Y07 whole entry, the tested form may be a part): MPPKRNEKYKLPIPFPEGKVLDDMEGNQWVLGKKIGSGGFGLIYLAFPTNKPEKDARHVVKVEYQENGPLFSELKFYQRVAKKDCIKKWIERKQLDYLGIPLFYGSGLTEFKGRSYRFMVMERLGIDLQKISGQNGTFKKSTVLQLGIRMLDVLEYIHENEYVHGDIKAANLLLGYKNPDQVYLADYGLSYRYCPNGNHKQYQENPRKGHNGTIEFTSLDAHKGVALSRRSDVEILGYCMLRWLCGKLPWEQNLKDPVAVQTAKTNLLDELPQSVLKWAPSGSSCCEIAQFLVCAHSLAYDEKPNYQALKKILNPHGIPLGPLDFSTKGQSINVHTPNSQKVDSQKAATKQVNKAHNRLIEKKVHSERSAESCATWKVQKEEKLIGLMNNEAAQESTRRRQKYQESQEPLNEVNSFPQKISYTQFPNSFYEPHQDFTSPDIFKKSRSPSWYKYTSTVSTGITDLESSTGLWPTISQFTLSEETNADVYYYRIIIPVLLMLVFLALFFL

[18] = biological target: Phosphatidylinositol 5-phosphate 4-kinase type-2 alpha (Homo sapiens) (UniProt P48426); assay: Inhibition of recombinant full-length human PIP4K2alpha at 1 uM using phosphatidylinositol 5-phosphate as substrate measured after 40 mins by HTRF assay relative to control
NCI-H1299 [19] = assay: Induction of cell cycle arrest in human H1299 cells assessed as accumulation of cells at G0/G1 phase at 1 uM after 24 hrs by propidium iodide/RNase staining based flow cytometric analysis; type: functional
Outline: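 A549 and H1299 plated at 5×10^5 cells/mL in 6-well plates, treated after adherence for 24 h. Washed with PBS, fixed overnight in ice-cold 75% ethanol, stained with propidium iodide plus RNase A for 30 min at 37 °C, analysed by flow cytometry for phase distribution. Means ± SD, three independent experiments.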

SMILES: CN(C)C(=O)c1cc2cnc(Nc3ccc(NC(=O)CCCCCCCN=C=S)cc3)nc2n1C1CCCC1
- inhibition at 0.5 µM (HepG2): 23%
- IC50 (PC-9): 0.947 µM
- Activity (A549 [1]): Active
- Activity (A549 [2]): Active
- Activity (NCI-H1299 [3]): inactive
- Activity (A549 [4]): Active
- Activity (NCI-H1299 [5]): Active
- inhibition [6]: 61%
- inhibition [7]: 5%
- inhibition [8]: 17%
- inhibition [9]: 7%
- inhibition [10]: 17%
- inhibition [11]: -4%
- inhibition (Homo sapiens): 3%
- inhibition [12]: 32%
- inhibition [13]: 3%
- inhibition [14]: -3%
- inhibition [15]: 4%
- inhibition [16]: 25%
- inhibition [17]: 0%
- inhibition [18]: 0%
- Activity (NCI-H1299 [19]): inactive
